Data published in ChEMBL document CHEMBL1154719, “Click chemistry: studies on the synthesis of novel fluorous tagged triazol-4-yl substituted quinazoline derivatives and their biological evaluation--theoretical and experimental validation” (2010).
In brackets after ≈: the same amount, converted by molar mass.

Key:
Format in all cases: functional
Candida albicans [1] = assay: Antifungal activity against Candida albicans MTCC 227 at 100 ug/ml after 48 hrs by agar cup diffusion method; conditions: MTCC 227, 48 h, read-out: DIZ
Outline: (§1)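 Agar cup diffusion on autoclaved potato dextrose agar plates. Each plate was spread with 0.5 ml of a week-old culture, and test solutions at 30 and 100 per ml were added to cups. Plates were held at 28 °C for 48 h, and inhibition zone diameters were read in mm. Acetone served as the solvent control and amphotericin-B as the reference.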

Saccharomyces cerevisiae [2] = assay: Antifungal activity against Saccharomyces cerevisiae MTCC 36 at 100 ug/ml after 48 hrs by agar cup diffusion method; conditions: MTCC 36, 48 h, read-out: DIZ; outline: as §1
[3] = tested on: Staphylococcus epidermidis; assay: Antibacterial activity against Staphylococcus epidermidis MTCC 435 by broth dilution method
Outline: (§2)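 MIC by broth dilution in nutrient broth. Test bacteria were kept on nutrient agar slants and subcultured in Petri dishes before testing.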

Diutina rugosa [4] = assay: Antifungal activity against Candida rugosa NCIM 3462 at 100 ug/ml after 48 hrs by agar cup diffusion method; conditions: NCIM 3462, 48 h, read-out: DIZ; outline: as §1
Aspergillus niger [5] = assay: Antifungal activity against Aspergillus niger MTCC 1344 at 30 ug/ml after 48 hrs by agar cup diffusion method; conditions: MTCC 1344, 48 h, read-out: DIZ; outline: as §1
Candida albicans [6] = assay: Antifungal activity against Candida albicans MTCC 227 at 30 ug/ml after 48 hrs by agar cup diffusion method; conditions: MTCC 227, 48 h, read-out: DIZ; outline: as §1
Rhizopus arrhizus [7] = assay: Antifungal activity against Rhizopus oryzae MTCC 262 at 100 ug/ml after 48 hrs by agar cup diffusion method; conditions: MTCC 262, 48 h, read-out: DIZ; outline: as §1
Saccharomyces cerevisiae [8] = assay: Antifungal activity against Saccharomyces cerevisiae MTCC 36 at 30 ug/ml after 48 hrs by agar cup diffusion method; conditions: MTCC 36, 48 h, read-out: DIZ; outline: as §1
Escherichia coli = assay: Antibacterial activity against Escherichia coli MTCC 443 by broth dilution method; outline: as §2
Bacillus subtilis = assay: Antibacterial activity against Bacillus subtilis MTCC 441 by broth dilution method; outline: as §2
Aspergillus niger [9] = assay: Antifungal activity against Aspergillus niger MTCC 1344 at 100 ug/ml after 48 hrs by agar cup diffusion method; conditions: MTCC 1344, 48 h, read-out: DIZ; outline: as §1
Aspergillus flavus [10] = assay: Antifungal activity against Aspergillus flavus MTCC 277 at 100 ug/ml after 48 hrs by agar cup diffusion method; conditions: MTCC 277, 48 h, read-out: DIZ; outline: as §1
Pseudomonas aeruginosa = assay: Antibacterial activity against Pseudomonas aeruginosa MTCC 741 by broth dilution method; outline: as §2
Staphylococcus aureus = assay: Antibacterial activity against Staphylococcus aureus MTCC 96 by broth dilution method; outline: as §2
Aspergillus flavus [11] = assay: Antifungal activity against Aspergillus flavus MTCC 277 at 30 ug/ml after 48 hrs by agar cup diffusion method; conditions: MTCC 277, 48 h, read-out: DIZ; outline: as §1
Diutina rugosa [12] = assay: Antifungal activity against Candida rugosa NCIM 3462 at 30 ug/ml after 48 hrs by agar cup diffusion method; conditions: NCIM 3462, 48 h, read-out: DIZ; outline: as §1
Rhizopus arrhizus [13] = assay: Antifungal activity against Rhizopus oryzae MTCC 262 at 30 ug/ml after 48 hrs by agar cup diffusion method; conditions: MTCC 262, 48 h, read-out: DIZ; outline: as §1

| Compound | zone of inhibition at 100 µg/mL (Candida albicans [1]) [mm] | zone of inhibition at 100 µg/mL (Saccharomyces cerevisiae [2]) [mm] | MIC [3] [µg/mL] | zone of inhibition at 100 µg/mL (Diutina rugosa [4]) [mm] | zone of inhibition at 30 µg/mL (Aspergillus niger [5]) [mm] | zone of inhibition at 30 µg/mL (Candida albicans [6]) [mm] | zone of inhibition at 100 µg/mL (Rhizopus arrhizus [7]) [mm] | zone of inhibition at 30 µg/mL (Saccharomyces cerevisiae [8]) [mm] | MIC (Escherichia coli) [µg/mL] | MIC (Bacillus subtilis) [µg/mL] | zone of inhibition at 100 µg/mL (Aspergillus niger [9]) [mm] | zone of inhibition at 100 µg/mL (Aspergillus flavus [10]) [mm] | MIC (Pseudomonas aeruginosa) [µg/mL] | MIC (Staphylococcus aureus) [µg/mL] | zone of inhibition at 30 µg/mL (Aspergillus flavus [11]) [mm] | zone of inhibition at 30 µg/mL (Diutina rugosa [12]) [mm] | zone of inhibition at 30 µg/mL (Rhizopus arrhizus [13]) [mm] |
| --- | --- | --- | --- | --- | --- | --- | --- | --- | --- | --- | --- | --- | --- | --- | --- | --- | --- |
| FC(F)(F)C(F)(F)C(F)(F)C(F)(F)C(F)(F)C(F)(F)C(F)(F)C(F)(F)CCn1cc(COc2nc(-c3ccccc3)nc3ccccc23)nn1 | 10 | 10 | 150 (≈ 200 µM) | 10 | 7 | 7 | 10 | 7 | 150 (≈ 200 µM) | 150 (≈ 200 µM) | 10 | 10 | 75 (≈ 100 µM) | 150 (≈ 200 µM) | 7 |  |  |
| C#CCn1c(-c2ccccc2)nc2ccccc2c1=O | 10 | 12 | 37.5 (≈ 144 µM) | 12 | 7 | 7 | 12 | 9 | 75 (≈ 288 µM) | 37.5 (≈ 144 µM) | 10 | 12 | 37.5 (≈ 144 µM) | 37.5 (≈ 144 µM) | 9 | 8 | 8 |
| C#CCOc1nc(-c2ccccc2)nc2ccccc12 | 10 |  | 150 (≈ 576 µM) |  | 7 | 7 |  |  | 150 (≈ 576 µM) | 150 (≈ 576 µM) | 10 |  | 150 (≈ 576 µM) | 150 (≈ 576 µM) |  |  |  |
| FC(F)(F)c1nc(OCc2cn(CCC(F)(F)C(F)(F)C(F)(F)C(F)(F)C(F)(F)C(F)(F)F)nn2)c2ccccc2n1 | 12 | 9 | 9.38 (≈ 14.6 µM) | 9 | 8 | 8 | 9 |  | 75 (≈ 117 µM) | 18.8 (≈ 29.2 µM) | 12 | 9 | 37.5 (≈ 58.5 µM) | 9.38 (≈ 14.6 µM) |  |  |  |
| FC(F)(F)C(F)(F)C(F)(F)C(F)(F)C(F)(F)C(F)(F)CCn1cc(COc2nc(-c3ccccc3)nc3ccccc23)nn1 | 11 | 9 | 75 (≈ 115 µM) |  | 8 | 8 |  |  | 75 (≈ 115 µM) | 150 (≈ 231 µM) | 11 | 9 | 75 (≈ 115 µM) | 75 (≈ 115 µM) |  |  |  |
| O=c1c2ccccc2nc(-c2c(F)cccc2F)n1Cc1cn(CCC(F)(F)C(F)(F)C(F)(F)C(F)(F)C(F)(F)C(F)(F)C(F)(F)C(F)(F)F)nn1 | 10 | 9 | 150 (≈ 191 µM) | 9 | 7 | 7 | 9 |  | 75 (≈ 95.5 µM) | 150 (≈ 191 µM) | 10 | 9 | 75 (≈ 95.5 µM) | 150 (≈ 191 µM) |  |  |  |
| O=c1c2ccccc2nc(-c2c(F)cccc2F)n1Cc1cn(CCC(F)(F)C(F)(F)C(F)(F)C(F)(F)C(F)(F)C(F)(F)F)nn1 | 10 |  | 150 (≈ 219 µM) |  | 7 | 7 |  |  | 150 (≈ 219 µM) | 150 (≈ 219 µM) | 10 |  | 150 (≈ 219 µM) | 150 (≈ 219 µM) |  |  |  |
| O=c1c2ccccc2nc(-c2ccccc2)n1Cc1cn(CCC(F)(F)C(F)(F)C(F)(F)C(F)(F)C(F)(F)C(F)(F)C(F)(F)C(F)(F)F)nn1 | 9 | 9 | 75 (≈ 100 µM) | 10 |  |  | 10 |  | 15 (≈ 20 µM) | 150 (≈ 200 µM) | 9 | 9 | 75 (≈ 100 µM) | 75 (≈ 100 µM) |  |  |  |
